{"source": "ChEMBL document CHEMBL3124940", "about": "“Design, synthesis and biological evaluation of D-ring opened galantamine analogs as multifunctional anti-Alzheimer agents” (Eur J Med Chem, 2014)", "key": {"[1]": {"system": "Rattus norvegicus", "assay": "Toxicity in Wistar rat assessed as GSSG level in kidney at 6 umol/100 g body weight, ip by fluorometric analysis relative to control", "assay_type": "organism-based", "details": "in vivo", "how_it_was_run": "(§1)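 Rats dosed i.p.; tissues taken after 24 h. For GSH/GSSG, tissue homogenized in 11 volumes of 0.2 M sodium phosphate (5 mM EDTA, pH 8.0) plus 4 volumes of 25% metaphosphoric acid and centrifuged 12 000 × g, 4 °C, 30 min; supernatant read photometrically (GSH) or fluorometrically (GSSG). Lipid peroxidation products measured as TBARS in 19-volume ice-cold saline homogenates, fluorometrically.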"}, "[2]": {"system": "Rattus norvegicus", "assay": "Antialzheimer activity in Wistar rat scopolamine-induced cognition impairment model assessed as decrease in amount of errors plus baits not found during exploration at 1 umol/100 g body weight, ip treated for 5 mins prior to scopolamine-challenge measured after 20 to 120 mins by eight-arm radial maze test", "assay_type": "functional, organism-based", "how_it_was_run": "(§2)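 Female 60-day-old Wistar rats (Han:Wist) trained in an eight-arm radial maze to error-free trials under 60 s on three consecutive days; each animal served as its own control. Test agent given i.p. in saline 5 min before scopolamine (0.05 mg/100 g b. wt., i.p. in saline). Errors plus baits not found after 10 min, and total searching time, recorded before and 20, 60, 120 min after scopolamine; n = 14, mean ± SEM.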"}, "[3]": {"assay": "Induction of nitric oxide release in PBS at 100 uM at pH 7.4 after 24 hrs by Griess method relative to control", "assay_type": "physicochemical", "details": "buffer, pH 7.4, 24 h", "how_it_was_run": "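Test compound at 100 µM in phosphate buffer pH 7.4, alone or with 90 µL rat serum added, incubated 37 °C for 24 h. Griess reagent added, then 30 min at 37 °C with gentle shaking; absorbance read at 540 nm and blank-corrected. Nitrite quantified against an NaNO2 calibration curve and expressed as % of a theoretical 1 mol NO per mol nitrate; n = 3.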"}, "[4]": {"system": "Rattus norvegicus", "assay": "Toxicity in Wistar rat assessed as GSH level in kidney at 6 umol/100 g body weight, ip by fluorometric analysis relative to control", "assay_type": "organism-based", "details": "in vivo"}, "[5]": {"system": "Rattus norvegicus", "assay": "Toxicity in Wistar rat assessed as lipidperoxidation product level in brain at 6 umol/100 g body weight, ip by fluorometric analysis relative to control", "assay_type": "organism-based", "details": "in vivo", "how_it_was_run": "as §1"}, "[6]": {"system": "Rattus norvegicus", "assay": "Toxicity in Wistar rat assessed as GSH level in liver at 1 umol/100 g body weight, ip by fluorometric analysis relative to control", "assay_type": "organism-based", "details": "in vivo"}, "[7]": {"system": "Rattus norvegicus", "assay": "Toxicity in Wistar rat assessed as lipidperoxidation product level in liver at 6 umol/100 g body weight, ip relative to control", "assay_type": "organism-based", "details": "in vivo"}, "[8]": {"system": "Rattus norvegicus", "assay": "Toxicity in Wistar rat assessed as lipidperoxidation product level in kidney at 6 umol/100 g body weight, ip by fluorometric analysis relative to control", "assay_type": "organism-based", "details": "in vivo", "how_it_was_run": "as §1"}, "[9]": {"system": "Rattus norvegicus", "assay": "Toxicity in Wistar rat assessed as lipidperoxidation product level in kidney at 1 umol/100 g body weight, ip by fluorometric analysis relative to control", "assay_type": "organism-based", "details": "in vivo", "how_it_was_run": "as §1"}, "[10]": {"system": "Rattus norvegicus", "assay": "Toxicity in Wistar rat assessed as total glutathione level in brain at 1 umol/100 g body weight, ip by fluorometric analysis relative to control", "assay_type": "organism-based", "details": "in vivo", "how_it_was_run": "as §1"}, "[11]": {"system": "Rattus norvegicus", "assay": "Toxicity in Wistar rat assessed as GSSG level in kidney at 1 umol/100 g body weight, ip by fluorometric analysis relative to control", "assay_type": "organism-based", "details": "in vivo", "how_it_was_run": "as §1"}, "[12]": {"molecular_target": "Amyloid-beta precursor protein (Homo sapiens) (UniProt P05067)", "sequence (P05067 whole entry)": "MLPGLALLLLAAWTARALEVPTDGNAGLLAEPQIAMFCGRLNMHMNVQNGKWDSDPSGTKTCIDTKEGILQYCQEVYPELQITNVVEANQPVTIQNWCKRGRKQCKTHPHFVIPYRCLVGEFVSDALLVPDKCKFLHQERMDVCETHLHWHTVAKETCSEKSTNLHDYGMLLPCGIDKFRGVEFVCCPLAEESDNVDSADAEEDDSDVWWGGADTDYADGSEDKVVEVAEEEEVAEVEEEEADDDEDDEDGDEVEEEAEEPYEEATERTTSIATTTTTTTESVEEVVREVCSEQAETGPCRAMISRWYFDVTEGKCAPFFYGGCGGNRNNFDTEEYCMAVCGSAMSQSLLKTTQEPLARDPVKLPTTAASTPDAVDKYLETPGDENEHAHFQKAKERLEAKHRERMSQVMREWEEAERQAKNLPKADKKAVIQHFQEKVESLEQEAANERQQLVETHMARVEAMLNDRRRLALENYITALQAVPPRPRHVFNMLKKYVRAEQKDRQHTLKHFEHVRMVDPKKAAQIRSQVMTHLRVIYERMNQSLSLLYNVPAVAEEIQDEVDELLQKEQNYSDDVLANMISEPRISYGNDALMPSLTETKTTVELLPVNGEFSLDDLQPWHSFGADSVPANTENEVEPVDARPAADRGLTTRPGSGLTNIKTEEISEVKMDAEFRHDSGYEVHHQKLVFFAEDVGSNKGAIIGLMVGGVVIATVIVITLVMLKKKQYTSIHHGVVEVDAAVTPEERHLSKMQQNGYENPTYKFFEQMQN", "assay": "Inhibition of amyloid beta (1 to 42) aggregation (unknown origin) at 50 uM after 6 days by atomic force microscopic analysis", "how_it_was_run": "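Compound (2.5 µL of 1.0 mM) and 2.5 µL of 200 µM Aβ42 added to 45 µL PBS (20% TFE, pH 7.4); the control lacks compound. Incubated 37 °C for 6 days, then 3 µL deposited on freshly cleaved mica for 5 min, blown dry and imaged by atomic force microscopy.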"}, "[13]": {"system": "Rattus norvegicus", "assay": "Toxicity in Wistar rat assessed as total glutathione level in brain at 6 umol/100 g body weight, ip by fluorometric analysis relative to control", "assay_type": "organism-based", "details": "in vivo", "how_it_was_run": "as §1"}, "[14]": {"system": "Rattus norvegicus", "assay": "Toxicity in Wistar rat assessed as GSSG level in brain at 1 umol/100 g body weight, ip by fluorometric analysis relative to control", "assay_type": "organism-based", "details": "in vivo", "how_it_was_run": "as §1"}, "[15]": {"system": "Rattus norvegicus", "assay": "Toxicity in Wistar rat assessed as lipidperoxidation product level in brain at 1 umol/100 g body weight, ip by fluorometric analysis relative to control", "assay_type": "organism-based", "details": "in vivo", "how_it_was_run": "as §1"}, "[16]": {"system": "Rattus norvegicus", "assay": "Toxicity in Wistar rat assessed as liver weight at 1 umol/100 g body weight, ip relative to control", "assay_type": "organism-based", "details": "in vivo"}, "[17]": {"system": "Rattus norvegicus", "assay": "Toxicity in Wistar rat assessed as GSH level in kidney at 1 umol/100 g body weight, ip by fluorometric analysis relative to control", "assay_type": "organism-based", "details": "in vivo"}, "[18]": {"system": "Rattus norvegicus", "assay": "Toxicity in Wistar rat assessed as total glutathione level in kidney at 6 umol/100 g body weight, ip by fluorometric analysis relative to control", "assay_type": "organism-based", "details": "in vivo", "how_it_was_run": "as §1"}, "[19]": {"system": "Rattus norvegicus", "assay": "Toxicity in Wistar rat assessed as protein content in liver at 6 umol/100 g body weight, ip by Biuret method relative to control", "assay_type": "organism-based", "details": "in vivo", "how_it_was_run": "(§3)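 Rats dosed i.p.; after 24 h, liver homogenized 1:3 w/v in 0.1 M sodium phosphate pH 7.4 and centrifuged at 9000 × g, 4 °C, 20 min. Supernatant protein determined by the Biuret method. Ethoxyresorufin-O-deethylation measured fluorometrically as resorufin formed.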"}, "[20]": {"system": "Rattus norvegicus", "assay": "Toxicity in Wistar rat assessed as ethylmorphine-N-demethylation activity in liver measured as formaldehyde level at 1 umol/100 g body weight, ip by photometric analysis relative to control", "assay_type": "organism-based", "details": "in vivo"}, "[21]": {"system": "Rattus norvegicus", "assay": "Antialzheimer activity in Wistar rat scopolamine-induced cognition impairment model assessed as total exploration time at 1 umol/100 g body weight, ip treated for 5 mins prior to scopolamine-challenge by eight-arm radial maze test relative to control", "assay_type": "functional", "how_it_was_run": "as §2"}, "[22]": {"system": "Rattus norvegicus", "assay": "Toxicity in Wistar rat assessed as GSSG level in brain at 6 umol/100 g body weight, ip by fluorometric analysis relative to control", "assay_type": "organism-based", "details": "in vivo", "how_it_was_run": "as §1"}, "[23]": {"molecular_target": "Amyloid-beta precursor protein (Homo sapiens) (UniProt P05067)", "assay": "Inhibition of amyloid beta (1 to 42) aggregation (unknown origin) after 1 hr by thioflavin T fluorescence assay", "how_it_was_run": "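Aβ42 stock (200 µM in DMSO) centrifuged 12,000 rpm for 10 min; supernatant used. Compound (2 µL of 0.2–4.0 mM DMSO stock) and 2 µL Aβ42 stock added to 76 µL PBS pH 7.4, incubated 1 h at room temperature. 80 µL of 5 µM ThT in 50 mM glycine-NaOH pH 8.5 then added; fluorescence read at excitation 430 nm, emission 488 nm.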"}, "[24]": {"system": "Rattus norvegicus", "assay": "Toxicity in Wistar rat assessed as brain weight at 1 umol/100 g body weight, ip relative to control", "assay_type": "organism-based", "details": "in vivo"}, "[25]": {"system": "Rattus norvegicus", "assay": "Toxicity in Wistar rat assessed as ethoxyresorufin-O-deethylation activity in liver measured as resorufin level at 1 umol/100 g body weight, ip by fluorometric analysis relative to control", "assay_type": "organism-based", "details": "in vivo", "how_it_was_run": "as §3"}}, "note": "Active and inactive are the calls of the source. The calls are words filed in the database; no cut-off is given here.", "data": [{"smiles": "COc1ccc2c(c1)oc1cccc(CN(C(=O)CCO[N+](=O)[O-])C(C)C)c12", "values": [{"measurement": "Activity", "setting": "[1]", "result": 159, "unit": "µg/g"}, {"measurement": "Activity", "setting": "[2]", "result": "Active"}, {"measurement": "Activity", "setting": "[3]", "result": 4.8, "unit": "%"}, {"measurement": "Activity", "setting": "[4]", "result": 1483, "unit": "µg/g"}, {"measurement": "Activity", "setting": "[5]", "result": 156, "unit": "nmol/g"}, {"measurement": "Activity", "setting": "[6]", "result": 2542, "unit": "µg/g"}, {"measurement": "Activity", "setting": "[7]", "result": 63.9, "unit": "nmol/g"}, {"measurement": "Activity", "setting": "[8]", "result": 96.2, "unit": "nmol/g"}, {"measurement": "Activity", "setting": "[9]", "result": 93.2, "unit": "nmol/g"}, {"measurement": "Activity", "setting": "[10]", "result": 814, "unit": "µg/g"}, {"measurement": "Activity", "setting": "[11]", "result": 161, "unit": "µg/g"}, {"measurement": "inhibition", "setting": "[12]", "result": "Active"}, {"measurement": "Activity", "setting": "[13]", "result": 830, "unit": "µg/g"}, {"measurement": "Activity", "setting": "[14]", "result": 84.8, "unit": "µg/g"}, {"measurement": "Activity", "setting": "[15]", "result": 160, "unit": "nmol/g"}, {"measurement": "Activity", "setting": "[16]", "result": 7.6, "unit": "g"}, {"measurement": "Activity", "setting": "[17]", "result": 1462, "unit": "µg/g"}, {"measurement": "Activity", "setting": "[18]", "result": 1800, "unit": "µg/g"}, {"measurement": "Activity", "setting": "[19]", "result": 64.7, "unit": "mg/mL"}, {"measurement": "Activity", "setting": "[20]", "result": 0.48, "unit": "nmol/mg/min"}, {"measurement": "Time", "setting": "[21]", "result": 175, "unit": "s"}, {"measurement": "Activity", "setting": "[22]", "result": 79.1, "unit": "µg/g"}, {"measurement": "inhibition", "setting": "[23]", "result": "Dose-dependent effect"}, {"measurement": "Activity", "setting": "[24]", "result": 1.95, "unit": "g"}, {"measurement": "Activity", "setting": "[25]", "result": 114, "unit": "pmol/mg/min"}]}]}
